ChEMBL document CHEMBL1671698, “Is the recommended once-daily dose of lamivudine optimal in West African HIV-infected children?” (Antimicrob Agents Chemother, 2010)

Key:
[1] = AUC (0 to tau) in HIV-1 infected children aged 2.1 to 12.8 years at 4 mg/kg, po every 12 hrs coadministered with 8 mg/kg abacavir by HPLC; format: ADME, organism-based; settings: human, plasma
[2] = Cmax in HIV-1 infected children aged 2.5 to 4.8 years at 4 mg/kg, po every 12 hrs by HPLC; format: ADME, organism-based; set-up: dose 4 mg/kg, route oral; settings: human, in vivo
[3] = AUC (0 to tau) in HIV-1 infected children aged 2.1 to 12.8 years at 8 mg/kg, po every 24 hrs coadministered with 8 mg/kg abacavir by HPLC; settings: human, plasma
[4] = Cmax in HIV-1 infected children aged 2.1 to 12.8 years at 4 mg/kg, po every 12 hrs coadministered with 8 mg/kg abacavir by HPLC; format: ADME, organism-based; set-up: dose 4 mg/kg, route oral; settings: human, in vivo
[5] = AUC (0 to tau) in HIV-1 infected children aged 6.9 years at 4 mg/kg, po every 12 hrs coadministered with nevirapine and stavudine by HPLC; format: ADME, organism-based; set-up: dose 4 mg/kg, route oral; settings: human, plasma
[6] = Cmax in HIV-1 infected children aged 8.5 to 12.3 years at 4 mg/kg, po every 12 hrs by HPLC; format: ADME, organism-based; set-up: dose 4 mg/kg, route oral; settings: human, in vivo
[7] = AUC in HIV-1 infected children with body weight <17 kg at 8 mg/kg, po every 24 hrs coadministered with 240 mg/m2 of didanosine and efavirenz by HPLC; format: ADME, organism-based; set-up: dose 8 mg/kg, route oral; settings: human, plasma
[8] = AUC (0 to tau) in HIV-1 infected children aged 2.5 to 4.8 years at 4 mg/kg, po every 12 hrs by HPLC; format: ADME, organism-based; set-up: dose 4 mg/kg, route oral; settings: human, plasma
[9] = AUC (0 to tau) in HIV-1 infected children aged 8.5 to 12.3 years at 4 mg/kg, po every 12 hrs by HPLC; format: ADME, organism-based; set-up: dose 4 mg/kg, route oral; settings: human, plasma
[10] = AUC (0 to tau) in HIV-1 infected children aged 2.5 to 14 years at 8 mg/kg, po every 24 hrs coadministered with 240 mg/m2 of didanosine and efavirenz by HPLC; format: ADME, organism-based; set-up: dose 8 mg/kg, route oral; settings: human, plasma
Method in brief: (§1)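 Treatment-naive children took once-daily oral lamivudine at 8 mg/kg (tablets or solution) at 6 p.m. without food, with didanosine 240 mg/m2 and weight-banded efavirenz. Blood was drawn after 15 days (38 children) or 2–5 months (11 children), either predose plus 1 and 3 h, or predose through 24 h. Plasma was kept at −70°C and assayed by HPLC-UV (LLOQ 0.025 mg/liter). Data were fitted with a two-compartment population model in NONMEM using FOCE.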

[11] = test system: Homo sapiens; experiment: AUC in HIV-1 infected children with body weight <17 kg at 10 mg/kg, po every 24 hrs coadministered with 240 mg/m2 of didanosine and efavirenz by HPLC; format: ADME, organism-based, Plasma; set-up: dose 10 mg/kg, route oral; settings: in vivo
[12] = Cmax in HIV-1 infected children aged 6.9 years at 4 mg/kg, po every 12 hrs coadministered with nevirapine and stavudine by HPLC; format: ADME, organism-based; set-up: dose 4 mg/kg, route oral; settings: human, in vivo
[13] = Cmax in HIV-1 infected children aged 2.1 to 12.8 years at 8 mg/kg, po every 24 hrs coadministered with 8 mg/kg abacavir by HPLC; settings: human, in vivo
[14] = AUC in HIV-1 infected children with body weight >17 kg at 8 mg/kg, po every 24 hrs coadministered with 240 mg/m2 of didanosine and efavirenz by HPLC; format: ADME, organism-based; set-up: dose 8 mg/kg, route oral; settings: human, plasma
[15] = Cmax in HIV-1 infected children aged 2.5 to 14 years at 8 mg/kg, po every 24 hrs coadministered with 240 mg/m2 of didanosine and efavirenz by HPLC; format: ADME, organism-based; set-up: dose 8 mg/kg, route oral; settings: human, in vivo; method in brief: as §1

AUC tau at 12 h [1]: 4440 ng·h/mL
Cmax [2]: 980 ng/mL
AUC tau at 24 h [3]: 9800 ng·h/mL
Cmax [4]: 1110 ng/mL
AUC tau at 12 h [5]: 5420 ng·h/mL
Cmax [6]: 1840 ng/mL
AUC tau at 12 h [8]: 3710 ng·h/mL
AUC tau at 12 h [9]: 6540 ng·h/mL
AUC tau at 24 h [10]: 7800 ng·h/mL
Cmax [12]: 1330 ng/mL
Cmax [13]: 2090 ng/mL
Cmax [15]: 1700 ng/mL
Compound: Nc1ccn([C@@H]2CS[C@H](CO)O2)c(=O)n1 [LAMIVUDINE]
AUC at 24 h [7]: 8100 ng·h/mL
AUC [11]: 9.8 mg·h/L
AUC at 24 h [14]: 9100 ng·h/mL
